One block for each compound: values may come before it.
Assays:
[1] = biological target: Histone deacetylase 2 (Homo sapiens) (UniProt Q92769); test: Inhibition of HDAC2 in human HeLa-S3 cell lysates assessed as remaining activity at 8 x 10^-6 M preincubated for 15 mins followed by HDAC-Glo substrate addition measured after 30 to 40 mins by […] relative to control
Procedure, shortened: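 Same antibody-capture format as the other class I isoforms. HeLa-S3 lysate added at 100 μg/mL for HDAC1 and HDAC2, 1 h at 4 °C, then washed. Inhibitor in DMSO preincubated 15 min at RT; HDAC-Glo reagent added and luminescence read after 30-40 min. Concentrations are final. Signal corrected against a well without antibody; activity expressed as % of DMSO control.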

[2] = biological target: Histone deacetylase 3 (Homo sapiens) (UniProt O15379); test: Inhibition of HDAC3 in human HeLa-S3 cell lysates assessed as remaining activity at 2 x 10^-6 M preincubated for 15 mins followed by HDAC-Glo substrate addition measured after 30 to 40 mins by […] relative to control
Procedure, shortened: (§1)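 Antibody-capture (ELISA-type) assay: HDAC antibody coated in carbonate/bicarbonate buffer pH 9.4, wells blocked with 5% milk in TBST. HeLa-S3 lysate added at 1 mg/mL for HDAC3, 1 h at 4 °C, then washed. Inhibitor in DMSO preincubated 15 min at RT in HDAC-Glo buffer. HDAC-Glo reagent added, luminescence read after 30-40 min. Concentrations are final. Background = no-antibody well; activity given as % of DMSO control.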

[3] = biological target: T1, Histone deacetylase (Homo sapiens) (UniProt Q13547+O15379+Q9UBN7+Q92769+Q9UQL6+Q8WUI4+Q9BY41+Q96DB2+P56524+Q9UKV0+Q969S8); test: Inhibition of HDAC in human HeLa-S3 cell lysates assessed as residual activity at 6 x 10^-6 M preincubated for 15 mins followed by HDAC-Glo substrate addition measured after 35 mins by […] relative to control; format: protein assay
Procedure, shortened: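 Lysate (1 μg total protein) in HDAC-Glo buffer was preincubated with inhibitor in DMSO for 15 min at room temperature. HDAC-Glo substrate/developer reagent was added and luminescence read after 35 min. Concentrations are final. Signal corrected for a no-lysate blank; % of DMSO control.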

[4] = biological target: Histone deacetylase 3 (Homo sapiens) (UniProt O15379); test: Inhibition of HDAC3 in human HeLa-S3 cell lysates assessed as remaining activity at 8 x 10^-6 M preincubated for 15 mins followed by HDAC-Glo substrate addition measured after 30 to 40 mins by […] relative to control; procedure, shortened: as §1
[5] = biological target: T1, Histone deacetylase (Homo sapiens); test: Inhibition of HDAC in human HeLa-S3 cell lysates assessed as residual activity at 2.4 x 10^-5 M preincubated for 15 mins followed by HDAC-Glo substrate addition measured after 35 mins by […] relative to control; format: protein assay
[6] = biological target: Histone deacetylase 1 (Homo sapiens) (UniProt Q13547); test: Inhibition of HDAC1 in human HeLa-S3 cell lysates assessed as remaining activity at […] preincubated for 15 mins followed by HDAC-Glo substrate addition measured after 30 to 40 mins by […] relative to control
[7] = biological target: Histone deacetylase 3 (Homo sapiens) (UniProt O15379); test: Inhibition of HDAC3 in human HeLa-S3 cell lysates assessed as remaining activity at 1.25 uM preincubated for 15 mins followed by HDAC-Glo substrate addition measured after 30 to 40 mins by […] relative to control; procedure, shortened: as §1
[8] = biological target: T2, Protein deacetylase HDAC6 (Homo sapiens) (UniProt Q9UBN7); test: Inhibition of HDAC6 in human HeLa-S3 cell lysates assessed as remaining activity at 1.25 uM preincubated for 15 mins followed by HDAC-Glo substrate addition measured after 30 to 40 mins by […] relative to control
T2 sequence (whole entry): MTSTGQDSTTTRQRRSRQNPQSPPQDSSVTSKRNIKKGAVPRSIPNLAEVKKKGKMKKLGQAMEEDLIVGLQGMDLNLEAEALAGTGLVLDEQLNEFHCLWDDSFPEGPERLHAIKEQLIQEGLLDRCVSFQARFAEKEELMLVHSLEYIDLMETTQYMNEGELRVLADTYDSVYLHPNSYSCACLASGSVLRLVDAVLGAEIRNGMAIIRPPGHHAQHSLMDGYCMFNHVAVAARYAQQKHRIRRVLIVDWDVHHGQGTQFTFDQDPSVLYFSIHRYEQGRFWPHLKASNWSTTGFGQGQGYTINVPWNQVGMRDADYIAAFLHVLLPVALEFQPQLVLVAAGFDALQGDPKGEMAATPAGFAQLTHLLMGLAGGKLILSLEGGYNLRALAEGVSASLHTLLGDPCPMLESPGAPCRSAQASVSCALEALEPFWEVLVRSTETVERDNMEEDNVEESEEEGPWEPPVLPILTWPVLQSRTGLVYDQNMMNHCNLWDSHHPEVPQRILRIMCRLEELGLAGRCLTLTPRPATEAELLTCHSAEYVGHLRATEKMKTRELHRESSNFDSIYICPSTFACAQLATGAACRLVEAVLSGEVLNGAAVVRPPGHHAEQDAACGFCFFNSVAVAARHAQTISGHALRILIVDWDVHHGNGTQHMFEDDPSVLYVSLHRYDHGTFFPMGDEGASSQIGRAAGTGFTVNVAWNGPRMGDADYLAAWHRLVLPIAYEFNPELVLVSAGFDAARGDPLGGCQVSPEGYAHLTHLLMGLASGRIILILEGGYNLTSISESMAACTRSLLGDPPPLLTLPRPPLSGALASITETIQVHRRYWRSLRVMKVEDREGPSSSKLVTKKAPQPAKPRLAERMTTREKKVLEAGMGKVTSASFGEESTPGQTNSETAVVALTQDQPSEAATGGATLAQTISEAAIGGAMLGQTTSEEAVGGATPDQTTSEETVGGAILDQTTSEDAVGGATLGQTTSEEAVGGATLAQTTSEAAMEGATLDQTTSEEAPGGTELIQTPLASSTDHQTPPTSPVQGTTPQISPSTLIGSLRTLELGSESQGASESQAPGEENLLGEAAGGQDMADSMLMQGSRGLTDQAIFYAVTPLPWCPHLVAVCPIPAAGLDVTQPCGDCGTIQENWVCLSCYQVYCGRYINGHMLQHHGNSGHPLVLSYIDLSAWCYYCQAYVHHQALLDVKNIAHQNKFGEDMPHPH
Procedure, shortened: (§2)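 HDAC6 captured on an anti-HDAC6 antibody-coated plate (2 μg/mL, pH 9.4 carbonate buffer, milk-blocked). HeLa-S3 lysate loaded at 1 mg/mL, 1 h at 4 °C, then washed. 15 min RT preincubation with inhibitor in DMSO; HDAC-Glo reagent added, luminescence read at 30-40 min. Concentrations are final. Background = no-antibody well; values are % activity versus DMSO control.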

[9] = biological target: Histone deacetylase 3 (Homo sapiens) (UniProt O15379); test: Inhibition of HDAC3 in human HeLa-S3 cell lysates assessed as remaining activity at 5 uM preincubated for 15 mins followed by HDAC-Glo substrate addition measured after 30 to 40 mins by […] relative to control; procedure, shortened: as §1
[10] = biological target: T2, Protein deacetylase HDAC6 (Homo sapiens); test: Inhibition of HDAC6 in human HeLa-S3 cell lysates assessed as remaining activity at 8 x 10^-7 M preincubated for 15 mins followed by HDAC-Glo substrate addition measured after 30 to 40 mins by […] relative to control; procedure, shortened: as §2

Histone deacetylase 3 (Homo sapiens), sequence (O15379 whole entry): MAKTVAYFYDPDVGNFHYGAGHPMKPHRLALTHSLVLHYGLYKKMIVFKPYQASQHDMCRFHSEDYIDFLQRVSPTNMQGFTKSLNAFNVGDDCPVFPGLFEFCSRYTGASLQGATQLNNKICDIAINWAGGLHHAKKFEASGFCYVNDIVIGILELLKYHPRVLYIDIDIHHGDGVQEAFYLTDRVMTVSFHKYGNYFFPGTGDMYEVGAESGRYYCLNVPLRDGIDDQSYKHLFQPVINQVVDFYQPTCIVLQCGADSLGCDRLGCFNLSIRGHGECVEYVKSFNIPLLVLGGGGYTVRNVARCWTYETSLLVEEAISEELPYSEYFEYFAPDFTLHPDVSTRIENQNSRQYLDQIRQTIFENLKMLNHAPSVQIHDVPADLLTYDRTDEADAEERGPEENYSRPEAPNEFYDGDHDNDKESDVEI
Histone deacetylase 2 (Homo sapiens), sequence (Q92769 whole entry, canonical isoform): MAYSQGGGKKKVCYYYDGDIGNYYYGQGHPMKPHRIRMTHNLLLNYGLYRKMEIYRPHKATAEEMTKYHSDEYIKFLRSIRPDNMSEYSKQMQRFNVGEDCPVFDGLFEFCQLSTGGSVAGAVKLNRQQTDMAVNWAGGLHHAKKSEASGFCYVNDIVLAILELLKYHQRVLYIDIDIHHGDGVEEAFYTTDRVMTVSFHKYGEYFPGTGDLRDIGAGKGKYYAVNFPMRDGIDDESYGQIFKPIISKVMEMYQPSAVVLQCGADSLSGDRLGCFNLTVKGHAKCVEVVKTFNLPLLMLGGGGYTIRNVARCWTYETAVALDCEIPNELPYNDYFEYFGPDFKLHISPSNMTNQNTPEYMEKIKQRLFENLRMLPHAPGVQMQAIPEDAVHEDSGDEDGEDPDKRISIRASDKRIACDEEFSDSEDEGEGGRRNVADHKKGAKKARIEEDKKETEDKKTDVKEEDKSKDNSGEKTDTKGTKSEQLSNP
Histone deacetylase 1 (Homo sapiens), sequence (Q13547 whole entry): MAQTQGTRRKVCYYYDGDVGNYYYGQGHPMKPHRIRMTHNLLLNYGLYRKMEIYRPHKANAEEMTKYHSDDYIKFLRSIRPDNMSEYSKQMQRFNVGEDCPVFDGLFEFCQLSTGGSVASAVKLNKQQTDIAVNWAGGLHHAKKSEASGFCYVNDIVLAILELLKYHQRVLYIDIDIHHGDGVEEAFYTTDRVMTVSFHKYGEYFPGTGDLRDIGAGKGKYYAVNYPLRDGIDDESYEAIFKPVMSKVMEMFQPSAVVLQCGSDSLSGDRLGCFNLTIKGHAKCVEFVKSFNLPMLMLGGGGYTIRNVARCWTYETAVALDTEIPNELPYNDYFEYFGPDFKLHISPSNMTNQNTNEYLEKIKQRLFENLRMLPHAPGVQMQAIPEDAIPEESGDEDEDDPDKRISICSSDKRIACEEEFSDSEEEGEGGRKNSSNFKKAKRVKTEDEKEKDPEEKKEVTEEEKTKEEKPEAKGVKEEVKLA

Activity [1]: 34%
Activity [2]: 71%
Activity [3]: 82%
Activity [4]: 52%
Activity [5]: 31%
Activity [6]: 91%
SMILES: CCC(CCCC(=O)Nc1ccccc1)CCC(=O)NO (stereo not given)

Activity [7]: 100%
Activity [8]: 21%
SMILES: CCCCCCC(CCCC(=O)Nc1ccccc1)CCC(=O)NO (stereo not given)

Activity [9]: 90%
SMILES: O=C(CCC(CCCC(=O)Nc1ccccc1)Cc1ccccc1)NO (racemic)

Activity [10]: 16%
SMILES: O=C(CC[C@H](CCCC(=O)Nc1ccccc1)Cc1ccccc1)NO

From ChEMBL document CHEMBL4251567 (Eur J Med Chem, 2018)
